ChEMBL document CHEMBL2040719, “Fragment-based design of symmetrical bis-benzimidazoles as selective inhibitors of the trimethoprim-resistant, type II R67 dihydrofolate reductase” (J Med Chem, 2012)
The source made the active and inactive calls. The calls are words filed in the database; no cut-off is given here.

Experiments:
[1] = Inhibition of recombinant type N-terminal His6-tagged 2 R67 DHFR expressed in Escherichia coli BL21 using DHF as substrate by spectrophotometry
How it was run: (§1)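 His-tagged R67 DHFR purified from E. coli by Ni affinity with an imidazole gradient. Activity followed as NADPH plus DHF depletion at 340 nm (Δε 12800 M⁻¹cm⁻¹) in 400 mM HEPES pH 7.0 with 10% final DMSO. Reactions started with 250 nM enzyme; initial rates (<10% conversion). Ki via Cheng–Prusoff with KM(NADPH) 1.6 μM, assuming competitive inhibition.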

[2] = molecular target: T1, Dihydrofolate reductase (Homo sapiens) (UniProt P00374); experiment: Inhibition of human chromosomal DHFR expressed in Escherichia coli BL21 using DHF as substrate assessed as remaining activity at 5 mM by spectrophotometry relative to control
T1 sequence (whole entry): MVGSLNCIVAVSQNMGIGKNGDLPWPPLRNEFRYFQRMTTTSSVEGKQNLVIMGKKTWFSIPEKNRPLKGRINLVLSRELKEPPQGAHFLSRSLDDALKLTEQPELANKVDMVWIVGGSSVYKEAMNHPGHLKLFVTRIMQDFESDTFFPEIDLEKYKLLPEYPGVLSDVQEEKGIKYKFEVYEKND
How it was run: (§2)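 Human chromosomal DHFR overexpressed in E. coli BL21(DE3). Spectrophotometric assay at 340 nm following NADPH/DHF depletion in 50 mM potassium phosphate pH 8.0, 10% final DMSO, initial rates. Each compound was tested at its highest concentration allowed by solubility and absorbance; activity reported relative to the uninhibited control.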

[3] = molecular target: T1, Dihydrofolate reductase (Homo sapiens); experiment: Inhibition of human chromosomal DHFR expressed in Escherichia coli BL21 using DHF as substrate assessed as remaining activity at 30 mM by spectrophotometry relative to control; how it was run: as §2
[4] = Inhibition of Escherichia coli R67 DHFR; how it was run: as §1
[5] = molecular target: T1, Dihydrofolate reductase (Homo sapiens); experiment: Inhibition of human chromosomal DHFR expressed in Escherichia coli BL21 using DHF as substrate assessed as remaining activity at 1 mM by spectrophotometry relative to control; how it was run: as §2
[6] = Cytotoxicity against mouse 3T6 cells assessed as cell death at 200 uM after 72 hrs by MTT assay; format: cell-based
How it was run: (§3)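 Mouse 3T6 embryonic fibroblasts in DMEM + 10% heat-inactivated FBS, 37 °C, 5% CO2, seeded at 5×10³ cells/well. Eight dilutions 0.05–200 μM from DMSO, medium with compound renewed at 24 h, 48 h further incubation. MTT 3 h, read at 540 nm with 690 nm reference. Triplicates; % inhibition versus blank-corrected solvent controls; IC50 from the plot.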

[7] = tested on: Escherichia coli; experiment: Antibacterial activity against Escherichia coli […] expressing […] up to 1 mM in presence of 50 ug/mL Trimethoprim; format: functional, organism-based
How it was run: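 E. coli XL1-Blue expressing R67 DHFR grown in M9 minimal medium with 50 μg/mL TMP to block chromosomal DHFR; growth inhibition tested up to 1 mM (maximal concentration).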

[8] = molecular target: T1, Dihydrofolate reductase (Homo sapiens); experiment: Inhibition of human chromosomal DHFR expressed in Escherichia coli BL21 using DHF as substrate assessed as remaining activity at 10 mM by spectrophotometry relative to control; how it was run: as §2
[9] = Cytotoxicity against mouse 3T6 cells after 72 hrs by MTT assay; format: cell-based; how it was run: as §3
[10] = molecular target: T1, Dihydrofolate reductase (Homo sapiens); experiment: Inhibition of human chromosomal DHFR expressed in Escherichia coli BL21 using DHF as substrate assessed as remaining activity at 2.5 mM by spectrophotometry relative to control; how it was run: as §2
[11] = molecular target: T1, Dihydrofolate reductase (Homo sapiens); experiment: Inhibition of human chromosomal DHFR expressed in Escherichia coli BL21 using DHF as substrate assessed as remaining activity at 300 uM by spectrophotometry relative to control
[12] = Competitive inhibition of recombinant R67 DHFR expressed in Escherichia coli BL21 using DHF as substrate by Dixon plot analysis in the presence of 5 to 80 uM NADPH
How it was run: (§4)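 Dixon method in 50 mM potassium phosphate pH 7.0, 10% DMSO. NADPH series: DHF fixed at 50 μM, NADPH at 5 or 80 μM, inhibitor over a range spanning Ki. DHF series: NADPH fixed at 50 μM. Reciprocal rates plotted against inhibitor concentration; Ki taken from the slope intersection; triplicates, mean ± SD.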

[13] = Competitive inhibition of recombinant R67 DHFR expressed in Escherichia coli BL21 using 25 to 164 uM DHF as substrate by Dixon plot analysis in the presence of 50 uM of NADPH; how it was run: as §4
[14] = molecular target: T1, Dihydrofolate reductase (Homo sapiens); experiment: Inhibition of human chromosomal DHFR expressed in Escherichia coli BL21 using DHF as substrate assessed as remaining activity at 400 uM by spectrophotometry relative to control

| IC50 [1] | inhibition [1] | SMILES | Ki [1] | other results |
| --- | --- | --- | --- | --- |
| 8400 µM | – | O=C(O)c1ccc2[nH]nnc2c1 | 260 µM | Activity [3]: 69% |
| – | inactive | CC(C)n1nnc2cc(C(=O)O)ccc21 | – | – |
| 2600 µM | – | O=C(O)c1ccc2[nH]cnc2c1 | 80 µM | Activity [8]: 75% |
| – | inactive | Cc1nc2cc(C(=O)O)ccc2[nH]1 | – | – |
| ≥ 1000 µM | – | O=C(O)c1ccc(OCCCCCOc2ccc(C(=O)O)cc2)cc1 | – | Activity [5]: 100%; IC50 [9]: 34 µM |
| 1700 µM | – | Nc1ccc2cc(C(=O)O)ccc2c1 | 51 µM | Activity [10]: 14% |
| – | inactive | Nc1cc2ccccc2cc1C(=O)O | – | – |
| 6100 µM | – | O=C(O)c1ccc2cc(O)ccc2c1 | 190 µM | Activity [8]: 13% |
| – | inactive | COc1ccc2cc(C(=O)O)ccc2c1 | – | – |

The next lines start with the molecule.

| SMILES | IC50 [1] | inhibition [1] | Ki [1] | other results |
| --- | --- | --- | --- | --- |
| O=C(O)c1cc2nccnc2s1 | 2000 µM | – | 61 µM | Activity [2]: 37% |
| Nc1c(/N=N/c2ccc(-c3ccc(/N=N/c4cc(S(=O)(=O)O)c5ccccc5c4N)cc3)cc2)cc(S(=O)(=O)O)c2ccccc12 [CONGO RED] | – | – | – | Ki [4]: 2 µM |
| CO[C@@H]1[C@@H](OC(N)=O)[C@@H](O)[C@H](Oc2ccc3c(O)c(NC(=O)c4ccc(O)c(CC=C(C)C)c4)c(=O)oc3c2C)OC1(C)C [NOVOBIOCIN] | – | – | – | Ki [4]: 70 µM |
| O=C(O)c1ccc2c(c1)OCO2 | – | inactive | – | – |
| O=C(O)c1ccc2[nH]c(-c3ccc(OCC(O)COc4ccc(-c5nc6cc(C(=O)O)ccc6[nH]5)cc4)cc3)nc2c1 | 130 µM | – | 4 µM | Activity [5]: 95%; Activity [6]: 40%; Activity [7]: inactive |
| COc1cc2c(OC)cccc2cc1C(=O)O | 1800 µM | – | 55 µM | Activity [2]: 14% |
| c1ccc2[nH]c(-c3ccc(OCCCCCOc4ccc(-c5nc6ccccc6[nH]5)cc4)cc3)nc2c1 | ≥ 300 µM | – | – | Activity [11]: 110%; IC50 [9]: 0.98 µM |
| O=C(O)c1ccc2[nH]c(-c3ccc(OCCCCCOc4ccc(-c5nc6cc(C(=O)O)ccc6[nH]5)cc4)cc3)nc2c1 | 64 µM | – | 2 µM | Activity [6]: 40%; Ki [12]: 4.2 µM; Ki [13]: 9.7 µM; Activity [14]: 95%; Activity [7]: inactive |
| Oc1nncc2ccccc12 [PHTHALAZINONE] | 17000 µM | – | 530 µM | Activity [3]: 97% |
| c1ccc2[nH]cnc2c1 | – | inactive | – | – |
